In ChEMBL document CHEMBL1138316, “Design, synthesis, and melatoninergic activity of new azido- and isothiocyanato-substituted indoles” (J Med Chem, 2007):
The source made the active and inactive calls. No cut-off for these calls is given here.

What was measured:
Assay type in all cases: functional
[1] = Antagonist activity at melatonin receptor in Xenopus laevis melanophores assessed as reduction of melatonin-induced pigment aggregation
Procedure, shortened: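 Antagonism of the melatonin response in Xenopus laevis melanophores was reported as pIC50. Values are the mean ± SEM of triplicate experiments.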

[2] = organism: Xenopus laevis; experiment: Agonist activity at melatonin receptor in Xenopus laevis melanophores assessed as effect on pigment granule distribution at 100 uM
Procedure, shortened: (§1)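 Agonist response in Xenopus laevis melanophores was tested up to a highest concentration of 100 µM and reported as pEC50. Values are the mean ± SEM of triplicate experiments.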

[3] = organism: Xenopus laevis; experiment: Agonist activity at melatonin receptor in Xenopus laevis melanophores assessed as effect on pigment granule distribution at 100 uM relative to melatonin
Procedure, shortened: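 In Xenopus laevis melanophores, maximal agonist action at 100 µM was expressed as a percentage of the response to 1 nM melatonin. Data come from triplicate experiments.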

[4] = Agonist activity at melatonin receptor in Xenopus laevis melanophores assessed as effect on pigment granule distribution; procedure, shortened: as §1

Row | SMILES | Log IC50 [1] | Activity [2] | Activity [3] | Log EC50 [4]
1 | CC(=O)NCCc1c(Cc2ccccc2)[nH]c2ccccc12 [LUZINDOLE] | -5.61 | inactive |  | 
2 | COc1ccc2[nH]cc(CCN=C=S)c2c1 | -5.47 | inactive |  | 
3 | S=C=NCCCc1c[nH]c2ccccc12 | -3.92 |  | 31% | 
4 | S=C=NCCCc1cc2ccccc2[nH]1 | -4.35 |  | 38% | 
5 | [N-]=[N+]=NCCCn1ccc2ccccc21 | -4.82 | inactive |  | 
6 | COc1ccc2[nH]cc(CCCN=[N+]=[N-])c2c1 | -5.03 | inactive |  | 
7 | [N-]=[N+]=NCCCc1c[nH]c2ccccc12 | -4.79 | inactive |  | 
8 | COc1ccc2[nH]c(CCCN=[N+]=[N-])cc2c1 | -4.15 | inactive |  | 
9 | COc1ccc2c(ccn2CCCN=[N+]=[N-])c1 | -4.81 | inactive |  | 
10 | COc1ccc2[nH]cc(CCNC(C)=O)c2c1 [MELATONIN] |  |  |  | -10.07
11 | COc1ccc2[nH]cc(CCN=[N+]=[N-])c2c1 | -5.09 | inactive |  | 
12 | [N-]=[N+]=NCCCc1cc2ccccc2[nH]1 | -4.72 | inactive |  | 
13 | S=C=NCCCn1ccc2ccccc21 | -4.04 |  | 28% | 
14 | COc1ccc2[nH]cc(CCCN=C=S)c2c1 | -4.49 | inactive |  | 
15 | COc1ccc2[nH]c(CCCN=C=S)cc2c1 | -4.47 |  | 41% | 
16 | COc1ccc2c(ccn2CCCN=C=S)c1 | -4.91 | inactive |  | 
